# Source: article PMC3775155 (Clinical Drug Investigation, 2013)
# Where “and” joins values, the source holds several entries; their conditions need not be identical. Equal values may be shown once. Read-outs that look alike come from different tables or passages of the source.
# What was measured:
# [1] = format: in vivo, human
# [2] = format: in vivo, human; remark: listed apart in the source
# [3] = format: in vivo, human; remark: listed apart in the source
# Method in brief: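 Open-label, randomized, 1-sequence design in healthy adults aged 18–55 y with BMI 19–30 kg/m2 (N = 36 across two arms). Test compound given as a single 10 mg dose on day 1, then a 14-day washout. The azole antifungal was given at 200 mg once daily on days 15–21, with test compound 10 mg on day 21. EDTA plasma was sampled predose and 1–120 h postdose on days 1 and 21. Analysis used SPE and HPLC. Noncompartmental AUClast, AUC∞ and Cmax were derived. A mixed-effects model (treatment fixed, subject random) was applied, and back-transformed LS-mean ratios with 90% CI are reported.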
# [4] = format: in vivo, human; remark: listed apart in the source
# Method in brief: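 Open-label, randomized, 1-sequence design in healthy adults aged 18–55 y with BMI 19–30 kg/m2 (N = 36 across two arms). Test compound given as a single 10 mg dose on day 1, then a 14-day washout. The azole antifungal (CYP3A/P-gp inhibitor) was given at 400 mg once daily on days 15–21, with test compound 10 mg on day 21. EDTA plasma was sampled predose and 1–120 h postdose on days 1 and 21. Analysis used SPE and HPLC. Noncompartmental AUClast, AUC∞ and Cmax were derived. A mixed-effects model (treatment fixed, subject random) gave back-transformed LS-mean ratios with 90% CI.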
# [5] = format: in vivo, human; remark: listed apart in the source
# [6] = Adverse events in the bupropion study; format: in vivo, human; settings: monotherapy period, days 1–14, n = 30
# CYP1A2 = test: In vitro CYP inhibition; format: in vitro ADME
# CYP2A6 = test: In vitro CYP inhibition; format: in vitro ADME
# CYP2B6 = test: In vitro CYP inhibition; format: in vitro ADME
# CYP2C8 = test: In vitro CYP inhibition; format: in vitro ADME
# CYP2C9 = test: In vitro CYP inhibition; format: in vitro ADME
# CYP2C19 = test: In vitro CYP inhibition; format: in vitro ADME
# CYP2D6 = test: In vitro CYP inhibition; format: in vitro ADME
# CYP2E1 = test: In vitro CYP inhibition; format: in vitro ADME
# CYP3A4/5 = test: In vitro CYP inhibition; format: in vitro ADME
# P-glycoprotein (P-gp) = P-glycoprotein (P-gp) (Homo sapiens, UniProt P08183); test: In vitro P-gp net efflux ratio; format: in vitro ADME; settings: compared with digoxin; unpublished results
# P-glycoprotein (P-gp), sequence (P08183 whole entry): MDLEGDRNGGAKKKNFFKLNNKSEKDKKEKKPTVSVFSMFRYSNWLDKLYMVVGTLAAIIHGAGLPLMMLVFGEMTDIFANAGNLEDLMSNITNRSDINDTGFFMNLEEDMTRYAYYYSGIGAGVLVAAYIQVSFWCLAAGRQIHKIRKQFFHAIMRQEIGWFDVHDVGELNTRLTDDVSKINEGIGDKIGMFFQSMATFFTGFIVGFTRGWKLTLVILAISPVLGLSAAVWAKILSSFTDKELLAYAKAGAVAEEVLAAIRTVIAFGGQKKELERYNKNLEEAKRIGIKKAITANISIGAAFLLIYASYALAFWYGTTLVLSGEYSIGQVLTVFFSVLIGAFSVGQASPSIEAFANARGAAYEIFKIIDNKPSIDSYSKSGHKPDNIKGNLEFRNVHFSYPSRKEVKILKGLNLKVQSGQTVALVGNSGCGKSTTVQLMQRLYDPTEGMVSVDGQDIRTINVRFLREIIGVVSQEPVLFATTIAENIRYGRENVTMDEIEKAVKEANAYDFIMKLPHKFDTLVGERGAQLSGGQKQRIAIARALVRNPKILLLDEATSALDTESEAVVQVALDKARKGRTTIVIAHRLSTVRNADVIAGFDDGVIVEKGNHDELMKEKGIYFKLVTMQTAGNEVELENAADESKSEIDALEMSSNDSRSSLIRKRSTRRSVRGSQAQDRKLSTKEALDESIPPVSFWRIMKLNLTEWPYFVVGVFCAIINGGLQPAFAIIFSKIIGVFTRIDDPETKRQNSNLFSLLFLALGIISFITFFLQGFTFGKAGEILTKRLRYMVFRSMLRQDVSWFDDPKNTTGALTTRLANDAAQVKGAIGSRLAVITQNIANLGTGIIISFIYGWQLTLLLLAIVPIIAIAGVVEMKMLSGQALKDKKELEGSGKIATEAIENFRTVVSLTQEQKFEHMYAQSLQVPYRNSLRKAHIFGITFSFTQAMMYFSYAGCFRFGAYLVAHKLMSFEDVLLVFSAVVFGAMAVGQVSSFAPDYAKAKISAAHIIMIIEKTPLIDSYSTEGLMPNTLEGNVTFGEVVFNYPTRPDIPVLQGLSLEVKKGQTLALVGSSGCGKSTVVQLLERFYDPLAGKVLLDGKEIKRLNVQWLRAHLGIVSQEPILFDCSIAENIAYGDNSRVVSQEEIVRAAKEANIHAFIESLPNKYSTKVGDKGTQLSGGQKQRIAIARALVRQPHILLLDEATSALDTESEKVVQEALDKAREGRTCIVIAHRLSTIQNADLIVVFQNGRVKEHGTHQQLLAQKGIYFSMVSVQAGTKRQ
# [7] = cited from earlier work
# [8] = cited from earlier work; remark: listed apart in the source
# [9] = co-administered with bupropion vs vortioxetine alone
# [10] = co-administered with fluconazole vs vortioxetine alone
# [11] = co-administered with ketoconazole vs vortioxetine alone
# [12] = co-administered with rifampicin vs vortioxetine alone
structure (smiles),measurement,setting,value
"Br.Cc1ccc(Sc2ccccc2N2CCNCC2)c(C)c1 [Vortioxetine, 1-[2-(2,4-dimethylphenylsulfanyl)-phenyl]-piperazine-hydrobromide]",increase in exposure of vortioxetine,[1]; bupropion added to vortioxetine,approximately 100%
same,increase in vortioxetine AUC,[1]; [9],128%
same,increase in vortioxetine Cmax,[1]; [9],114%
same,AUC,"[1]; human, plasma, 10 mg",308 ng·h/mL
same,Cmax,"[1]; human, plasma, 10 mg",15.9 ng/mL
same,AUC24 ratio (test/reference),[1]; with bupropion vs alone,228.30%
same,Cmax ratio (test/reference),[1]; with bupropion vs alone,213.57%
same,AUC,"[2]; human, plasma, 10 mg",243 ng·h/mL
same,Cmax,"[2]; human, plasma, 10 mg",13.8 ng/mL
same,AUC24 ratio (test/reference),[2]; with omeprazole vs alone,105.5%
same,Cmax ratio (test/reference),[2]; with omeprazole vs alone,100.5%
same,increase in vortioxetine AUC,[3]; [10],46%
same,increase in vortioxetine Cmax,[3]; [10],15%
same,AUC(0-t),"[3]; human, plasma, 10 mg",222 ng·h/mL
same,Cmax,"[3]; human, plasma, 10 mg",4.52 ng/mL
same,AUClast ratio (test/reference),[3]; with fluconazole vs alone,146.17%
same,Cmax ratio (test/reference),[3]; with fluconazole vs alone,114.64%
same,increase in vortioxetine AUC,[4]; [11],30%
same,increase in vortioxetine Cmax,[4]; [11],26%
same,AUC(0-t),"[4]; human, plasma, 10 mg",262 ng·h/mL
same,Cmax,"[4]; human, plasma, 10 mg",4.92 ng/mL
same,AUClast ratio (test/reference),[4]; with ketoconazole vs alone,130.48%
same,Cmax ratio (test/reference),[4]; with ketoconazole vs alone,125.73%
same,decrease in vortioxetine AUC (exposure),[5]; [12],72% and 72 to 77%
same,decrease in vortioxetine Cmax,[5]; [12],51%
same,AUC(0-t),"[5]; human, plasma, 20 mg",438 ng·h/mL
same,Cmax,"[5]; human, plasma, 20 mg",8.92 ng/mL
same,AUClast ratio (test/reference),[5]; with rifampicin vs alone,27.74%
same,Cmax ratio (test/reference),[5]; with rifampicin vs alone,49.11%
same,Abnormal dreams,[6],2 (6.7) number of subjects (%)
same,Agitation,[6],0 number of subjects (%)
same,Anxiety,[6],0 number of subjects (%)
same,Constipation,[6],3 (10.0) number of subjects (%)
same,Dizziness,[6],1 (3.3) number of subjects (%)
same,Dyspepsia,[6],1 (3.3) number of subjects (%)
same,Fatigue,[6],1 (3.3) number of subjects (%)
same,Headache,[6],4 (13.3) number of subjects (%)
same,Hyperhidrosis,[6],0 number of subjects (%)
same,Insomnia,[6],1 (3.3) number of subjects (%)
same,Nausea,[6],9 (30.0) number of subjects (%)
same,Oropharyngeal pain,[6],0 number of subjects (%)
same,Palpitations,[6],2 (6.7) number of subjects (%)
same,Somnolence,[6],0 number of subjects (%)
same,Tremor,[6],0 number of subjects (%)
same,URTI (upper respiratory tract infection),[6],0 number of subjects (%)
same,Vertigo,[6],0 number of subjects (%)
same,Vomiting,[6],3 (10.0) number of subjects (%)
same,inhibitory concentration/inhibition constant ratio ([I]/Ki),CYP1A2,≤ 0.024
same,inhibitory concentration/inhibition constant ratio ([I]/Ki),CYP2A6,≤ 0.024
same,inhibitory concentration/inhibition constant ratio ([I]/Ki),CYP2B6,≤ 0.024
same,inhibitory concentration/inhibition constant ratio ([I]/Ki),CYP2C8,≤ 0.024
same,inhibitory concentration/inhibition constant ratio ([I]/Ki),CYP2C9,≤ 0.024
same,inhibitory concentration/inhibition constant ratio ([I]/Ki),CYP2C19,≤ 0.024
same,inhibitory concentration/inhibition constant ratio ([I]/Ki),CYP2D6,≤ 0.024
same,inhibitory concentration/inhibition constant ratio ([I]/Ki),CYP2E1,≤ 0.024
same,inhibitory concentration/inhibition constant ratio ([I]/Ki),CYP3A4/5,≤ 0.024
same,in vitro net efflux ratio (P-gp substrate),P-glycoprotein (P-gp),much lower than that of the P-gp substrate digoxin
same,elimination half-life,[7],57 h
same,steady-state volume of distribution,[7],approximately 2600 L
same,oral bioavailability,[7]; independent of food,75%
same,drug-related material excreted in the feces,[8],one-third
same,drug-related material excreted in the urine,[8]; primarily as Lu AA34443 and its glucuronide,two-thirds
